Test: lowest concentration at which glucose utilized was greater than or equal to 140% of control value tested in a glucose utilization L6 myocyte in vitro assay
Type: functional, Rattus norvegicus
In short: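 Differentiated rat L6 myotubes (day 11 or 13 after plating) exposed 20 h to compound in serum-free DMEM with 15 mM glucose and 1% final DMSO. Tested in quadruplicate at 3, 10, 30, 100, 300 µM. Glucose left in the medium read by glucose oxidase. Value is the lowest concentration giving at least 40% more utilization than control.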

Row | SMILES | Lowest effective concentration for glucose utilization ≥140% of control
1 | CC1(C)C[C@]2(c3ccc(Oc4ccccc4)cc3)OCCN2C1=O | 10 µM
2 | O=C1CC[C@]2(c3ccc(Cl)cc3)O[C@@H](CO)CN12 | >300 µM
3 | O=C1CC[C@]2(c3ccc(Cl)c(C(F)(F)F)c3)O[C@H](COc3ccc(Cl)cc3)CN12 | 10 µM
4 | COC(=O)COC[C@@H]1CN2C(=O)CC[C@]2(c2ccc(Cl)cc2)O1 | >300 µM
5 | O=C1CCC[C@]2(c3ccc(Oc4ccccc4)cc3)O[C@H](COc3ccc(Cl)cc3)CN12 | 100 µM
6 | O=C1CC[C@]2(c3ccc(Cl)cc3)O[C@@H](CNc3ccc(Cl)cc3)CN12 | >300 µM
7 | OCc1cc(-c2ccc(Cl)c(Cl)c2)no1 | 30 µM
8 | CC(=O)c1cc(CO)on1 | >300 µM
9 | CC(C)(C)c1cc(CO)on1 | >300 µM
10 | CC(C)(O)c1cc(-c2ccc(Cl)cc2)no1 | 100 µM
11 | CNC(=O)N1CCO[C@@H]1c1ccc(Cl)cc1 | >300 µM
12 | O=C1CC[C@]2(c3ccc(Cl)cc3)O[C@H](CNc3ccc(Cl)cc3)CN12 | >300 µM
13 | CC(=O)N1C[C@H](COc2ccc(Cl)cc2)O[C@@H]1c1ccc(Cl)c(C(F)(F)F)c1 | 30 µM
14 | O=C1CC[C@]2(c3ccc(Cl)cc3)O[C@H](COc3ccc(Cl)cc3)CCN12 | >300 µM
15 | Clc1ccc(OCc2cc(-c3ccc(Cl)cc3)no2)cc1 | >300 µM
16 | O=C(Nc1ccccc1)N1C[C@H](COc2ccc(Cl)cc2)O[C@@H]1c1ccc(Cl)c(Cl)c1 | 30 µM
17 | CC(C)(C)[C@]12CCC(=O)N1C[C@@H](COc1ccc(Cl)cc1)O2 | >300 µM
18 | O=C1CC[C@]2(c3ccc(Cl)c(Cl)c3)O[C@@H](COc3ccc(Cl)cc3)CN12 | 30 µM
19 | OCCc1cc(-c2ccc(Cl)cc2)no1 | 100 µM
20 | CC(=O)N(C[C@@H]1CN2C(=O)CC[C@]2(c2ccc(Cl)cc2)O1)c1ccc(Cl)cc1 | >300 µM
21 | O=C1CC[C@]2(c3ccc(Cl)c(Cl)c3)OC(COc3ccc(Cl)cc3)CN12 (single isomer, unassigned) | >300 µM
22 | O=C1CC[C@]2(c3ccc(Cl)c(Cl)c3)O[C@H](COc3ccc(Cl)cc3)CN12 | 10 µM
23 | COC(=O)c1cc(CO)on1 | >300 µM
24 | Cc1c(C)c2c(c(C)c1O)CCC(C)(COc1ccc(CC3SC(=O)NC3=O)cc1)O2 (centres undefined) [TROGLITAZONE] | 30 µM
25 | CS(=O)(=O)N1C[C@@H](COc2ccc(Cl)cc2)O[C@@H]1c1ccc(Cl)c(Cl)c1 | 30 µM
26 | COC(=O)N1C[C@@H](COc2ccc(Cl)cc2)O[C@@H]1c1ccc(Cl)c(Cl)c1 | 300 µM
27 | O=C1CCC[C@]2(c3ccc(Cl)cc3)SCCN12 | >300 µM

Row | SMILES | Lowest effective concentration for glucose utilization ≥140% of control
28 | CC(=O)N1C[C@@H](COc2ccc(Cl)cc2)O[C@@H]1c1ccc(Cl)c(C(F)(F)F)c1 | 30 µM
29 | CC(=O)N1CCS[C@@H]1c1ccc(Cl)cc1 | >300 µM
30 | CC(=O)N1C[C@@H](COc2ccc(Cl)cc2)S[C@@H]1c1ccc(Cl)cc1 | 300 µM
31 | CC1(C)C[C@]2(c3ccc(Oc4ccccc4)cc3)O[C@H](COc3ccc(Cl)cc3)CN2C1=O | 30 µM
32 | O=C1CC[C@]2(c3ccc(Cl)cc3)O[C@H](CCc3ccccc3)CN12 | >300 µM
33 | CC(=O)N1C[C@H](COc2ccc(Cl)cc2)S[C@@H]1c1ccc(Cl)cc1 | 30 µM
34 | CC(C)(C)[C@]12CCC(=O)N1C[C@H](COc1ccc(Cl)cc1)O2 | >300 µM
35 | C[C@]12CCC(=O)N1C[C@@H](COc1ccc(Cl)cc1)O2 | >300 µM
36 | O=C(c1ccccc1)N1C[C@H](COc2ccc(Cl)cc2)O[C@@H]1c1ccc(Cl)c(Cl)c1 | 300 µM
37 | COc1ccc([C@]23CCC(=O)N2C[C@H](COc2ccc(Cl)cc2)O3)cc1 | >300 µM
38 | O=C1CC[C@]2(c3ccc(Cl)c(C(F)(F)F)c3)O[C@@H](COc3ccc(Cl)cc3)CN12 | 300 µM
39 | CC(C)(C)OC[C@@H]1CN2C(=O)CC[C@]2(c2ccc(Cl)cc2)O1 | 300 µM
40 | OCc1cc(-c2ccc(Cl)cc2Cl)no1 | 300 µM
41 | O=C1CC[C@]2(c3c[nH]c4ccccc34)O[C@H](COc3ccc(Cl)cc3)CN12 | >300 µM
42 | C=CCOC[C@@H]1CN2C(=O)CC[C@]2(c2ccc(Cl)cc2)O1 | >300 µM
43 | O=C1CCC[C@]2(c3ccccc3)O[C@@H](COc3ccc(Cl)cc3)CN12 | >300 µM
44 | O=C1CC[C@]2(c3ccncc3)O[C@@H](COc3ccc(Cl)cc3)CN12 | 100 µM
45 | C/N=C(\S)N1CCO[C@@H]1c1ccc(Cl)cc1 | >300 µM
46 | O=C1CC[C@]2(c3ccc4oc5ccccc5c4c3)O[C@@H](COc3ccc(Cl)cc3)CN12 | >300 µM
47 | O=C1CC[C@]2(c3ccc(Cl)cc3)O[C@H](COCCO)CN12 | >300 µM
48 | OCc1cc(-c2ccccc2)no1 | >300 µM
49 | O=C1CC[C@]2(c3ccc(Cl)c(Cl)c3)O[C@H](CSc3ccc(Cl)cc3)CN12 | 100 µM
50 | O=C1CC[C@]2(c3ccccc3)OC[C@@H](O)CN12 | >300 µM
51 | COc1ccc([C@H]2O[C@H](COc3ccc(Cl)cc3)CN2C(C)=O)cc1 | >300 µM
52 | COc1ccc([C@H]2O[C@@H](COc3ccc(Cl)cc3)CN2C(C)=O)cc1 | >300 µM
53 | CC(=O)N1C[C@H](COc2ccc(Cl)cc2)O[C@@H]1c1ccc(Cl)c(Cl)c1 | 30 µM
54 | O=C(O)c1cc(CO)on1 | >300 µM

Row | SMILES | Lowest effective concentration for glucose utilization ≥140% of control
55 | O=C1CC[C@]2(c3ccc(Cl)cc3)O[C@@H](CCc3ccccc3)CN12 | >300 µM
56 | O=C(c1ccccc1)N1C[C@@H](COc2ccc(Cl)cc2)O[C@@H]1c1ccc(Cl)c(Cl)c1 | >300 µM
57 | O=C1CC[C@]2(c3ccc(F)cc3)O[C@@H](COc3ccc(Cl)cc3)CN12 | >300 µM
58 | CNC(=O)N1CCS[C@@H]1c1ccc(Cl)cc1 | 300 µM
59 | O=C1CC[C@]2(c3cccnc3)O[C@@H](COc3ccc(Cl)cc3)CN12 | 300 µM
60 | O=C1CC[C@]2(C3CCCCC3)O[C@H](COc3ccc(Cl)cc3)CN12 | 100 µM
61 | COCc1cc(-c2ccc(Cl)cc2)no1 | 100 µM
62 | OCc1cc(Cc2ccccc2)no1 | >300 µM
63 | C/N=C(\S)N1CCS[C@@H]1c1ccc(Cl)cc1 | 300 µM
64 | CC1(C)C[C@]2(c3ccc(Cl)cc3)O[C@H](COc3ccc(Cl)cc3)CN2C1=O | 30 µM
65 | CC(C)C(=O)N1C[C@@H](COc2ccc(Cl)cc2)O[C@@H]1c1ccc(Cl)c(Cl)c1 | 30 µM
66 | O=C1CC[C@]2(c3ccccc3)OC[C@H](O)CN12 | >300 µM
67 | CS(=O)(=O)N1CCS[C@@H]1c1ccc(Cl)cc1 | 300 µM
68 | O=C1CC[C@]2(c3ccncc3)O[C@H](COc3ccc(Cl)cc3)CN12 | 30 µM
69 | O=C1CC[C@]2(c3ccc(Cl)c(Cl)c3)O[C@@H](CSc3ccc(Cl)cc3)CN12 | 100 µM
70 | O=C(Nc1ccccc1)N1C[C@@H](COc2ccc(Cl)cc2)O[C@@H]1c1ccc(Cl)c(Cl)c1 | 30 µM
71 | CN(C)C(=N)NC(=N)N.Cl [METFORMIN HYDROCHLORIDE] | 1000 µM
72 | O=C1CC[C@]2(c3cccc4ccccc34)O[C@H](COc3ccc(Cl)cc3)CN12 | >300 µM
73 | Cc1cc(CO)on1 | >300 µM
74 | O=C1CC[C@]2(c3ccc(-c4ccccc4)cc3)O[C@@H](COc3ccc(Cl)cc3)CN12 | >300 µM
75 | O=C1CC[C@]2(c3ccc(Cl)cc3)O[C@H](CO)CN12 | >300 µM
76 | CC(=O)N1C[C@@H](COc2ccc(Cl)cc2)O[C@@H]1c1ccc(Cl)cc1 | 100 µM
77 | CC1(C)C[C@]2(c3ccc(Cl)cc3)O[C@@H](COc3ccc(Cl)cc3)CN2C1=O | 100 µM
78 | CS(=O)(=O)N1C[C@H](COc2ccc(Cl)cc2)O[C@@H]1c1ccc(Cl)c(Cl)c1 | 30 µM
79 | O=C1CC[C@]2(C3CCCCC3)O[C@@H](COc3ccc(Cl)cc3)CN12 | >300 µM

Source: ChEMBL document CHEMBL1131263, “Substituted tetrahydropyrrolo[2,1-b]oxazol-5(6H)-ones and tetrahydropyrrolo[2,1-b]thiazol-5(6H)-ones as hypoglycemic agents” (1998)
